Source: ChEMBL document CHEMBL5385911, “Exploring the Dispersion and Electrostatic Components in Arene-Arene Interactions between Ligands and G4 DNA to Develop G4-Ligands” (J Med Chem, 2024)
Converted amounts (≈) assume the structure as drawn. The source made the active and inactive calls. The calls are words filed in the database; no cut-off is given here.

Legend:
[1] = system: Quadruplex DNA; assay: Stabilization of fluorescently labelled c-Myc G4-quadruplex Pu22 DNA (unknown origin) assessed as increase in thermal stability of DNA structure at 40 equiv. by FRET melting assay; assay type: nucleic-acid assay
Outline: (§1)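 Pu22 (FAM/TAMRA, 0.2 μM), folded in 10 mM lithium cacodylate pH 7.4, 2 mM KCl, 98 mM LiCl. Ligand at 5, 10, 25 or 40 equivalents. Heated 10–95 °C; donor emission at 516 nm (excitation 492 nm) normalized. Tm taken at 0.5 normalized emission; ΔTm is Tm with ligand minus Tm without ligand. Duplicate wells.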

[2] = Stabilization of double stranded PEPu24T mut DNA (unknown origin) assessed as inhibition of Taq DNA polymerase activity by measuring reduction in full length DNA product at 6 uM pretreated for 10 mins followed by incubation with dNTPs for 15 mins by PAGE analysis; conditions: time 25.0 min
Outline: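 Non-G4 control template: TET-labelled 25 nt primer (1 μM final) annealed to mutated PEPu24T mut (1.25 μM final) in 100 mM KCl. 40 nM template, Taq buffer pH 8.8, 25 mM MgCl2, 0.05 U Taq. Compound on ice 10 min, then 100 μM dNTPs at 37 °C 15 min. Denaturing PAGE; full-length product as % of no-compound sample.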

[3] = system: Quadruplex DNA; assay: Stabilization of 5'-FAM and 3'-TAMRA labelled c-Myc G4-quadruplex Pu24T DNA (unknown origin) assessed as increase in thermal stability of DNA structure at 5 to 40 equiv. by FRET melting assay; conditions: dose 5-40 equiv
[4] = Solubility of the compound at pH 7.4; assay type: physicochemical; conditions: buffer
[5] = system: Quadruplex DNA; assay: Stabilization of fluorescently labelled c-Myc G4-quadruplex Pu22 DNA (unknown origin) assessed as increase in thermal stability of DNA structure at 5 to 40 equiv. by FRET melting assay; assay type: nucleic-acid assay; conditions: dose 5-40 equiv; outline: as §1
[6] = system: Quadruplex DNA; assay: Stabilization of G4-quadruplex PEPu24T DNA (unknown origin) assessed as inhibition of Taq DNA polymerase activity by measuring reduction in full length DNA product at 0.048 to 6 uM pretreated for 10 mins followed by incubation with dNTPs for 15 mins by PAGE analysis; assay type: nucleic-acid assay; conditions: dose 0.048-6 µM, time 25.0 min
Outline: (§2)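 Template made by annealing TET-labelled 25 nt primer (1 μM final) to PEPu24T (1.25 μM final) in 100 mM KCl. Reaction: 40 nM template, Taq buffer pH 8.8 with 50 mM KCl, 25 mM MgCl2, 0.05 U Taq. Compound preincubated on ice 10 min; dNTPs (100 μM) added, 37 °C 15 min. Denaturing 12% urea/formamide PAGE; full-length product expressed as % of no-compound sample; SD of ≥2 independent experiments.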

[7] = system: Quadruplex DNA; assay: Binding affinity to c-Myc G4-quadruplex Pu22 DNA (unknown origin) assessed as change in entropy by isothermal titration calorimetry; assay type: nucleic-acid assay
Outline: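 Reverse titration: cell holds 20 μM ligand, syringe 120 μM prefolded G4 DNA, 20 injections in 10 mM potassium phosphate, 100 mM KCl, pH 7.4, at 19 °C. First injection 0.5 μL, then 2 μL, 120 s spacing, 1000 rpm, high-feedback mode. Data fitted to one-site binding model.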

[8] = system: Quadruplex DNA; assay: Stabilization of G4-quadruplex PEPu24T DNA (unknown origin) assessed as inhibition of Taq DNA polymerase activity by measuring reduction in full length DNA product at 1.2 uM pretreated for 10 mins followed by incubation with dNTPs for 15 mins by PAGE analysis; assay type: nucleic-acid assay; conditions: time 25.0 min; outline: as §2
[9] = system: Quadruplex DNA; assay: Binding affinity to c-Myc G4-quadruplex Pu22 DNA (unknown origin) at 0.7 equivalent by NMR titration analysis; assay type: nucleic-acid assay; conditions: dose 0.7 equiv
Outline: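 Pu22 folded at 100 μM in 10 mM potassium phosphate pH 7.4, 35 mM KCl (95 °C 10 min, cooled overnight). 10% D2O added, giving 90 μM DNA. Compound added stepwise in increasing equivalents. 1D 1H spectra with excitation sculpting, 256 scans, 298 K, 850 MHz.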

[10] = system: Quadruplex DNA; assay: Stabilization of fluorescently labelled G4-quadruplex c-KIT2 DNA (unknown origin) assessed as increase in thermal stability of DNA structure at 5 uM by FRET melting assay; assay type: nucleic-acid assay
Outline: (§3)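 0.2 μM FAM/TAMRA dual-labelled oligonucleotide, prefolded in 10 mM lithium cacodylate pH 7.4, 10 mM KCl, 90 mM LiCl (95 °C 10 min, then ≥1 h cold). Ligand added and sample heated from 10 to 95 °C; donor emission at 516 nm (excitation 492 nm) normalized. Tm taken at 0.5 normalized emission; ΔTm is Tm with ligand minus Tm without ligand. Duplicate wells.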

[11] = system: Quadruplex DNA; assay: Stabilization of fluorescently labelled G4-quadruplex 25Ceb DNA (unknown origin) assessed as increase in thermal stability of DNA structure at 5 uM by FRET melting assay; assay type: nucleic-acid assay; outline: as §3
[12] = system: Quadruplex DNA; assay: Stabilization of fluorescently labelled G4-quadruplex Bcl2 DNA (unknown origin) assessed as increase in thermal stability of DNA structure at 5 uM by FRET melting assay; assay type: nucleic-acid assay; outline: as §3
[13] = system: Quadruplex DNA; assay: Stabilization of fluorescently labelled G4-quadruplex 21G DNA (unknown origin) assessed as increase in thermal stability of DNA structure at 5 uM by FRET melting assay; assay type: nucleic-acid assay; outline: as §3
[14] = system: Quadruplex DNA; assay: Stabilization of fluorescently labelled G4-quadruplex Bom17 DNA (unknown origin) assessed as increase in thermal stability of DNA structure at 5 uM by FRET melting assay; assay type: nucleic-acid assay; outline: as §3
[15] = system: Quadruplex DNA; assay: Stabilization of fluorescently labelled G4-quadruplex Tba DNA (unknown origin) assessed as increase in thermal stability of DNA structure at 5 uM by FRET melting assay; assay type: nucleic-acid assay; outline: as §3
[16] = system: Quadruplex DNA; assay: Stabilization of fluorescently labelled c-Myc G4-quadruplex Pu22 DNA (unknown origin) assessed as increase in thermal stability of DNA structure at 5 uM in presence of double stranded competitor DNA ds26 by FRET melting assay; assay type: nucleic-acid assay
Outline: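 Competition melting: 0.2 μM labelled Pu22 in 10 mM lithium cacodylate pH 7.4, 2 mM KCl, 98 mM LiCl, with ligand plus 0–100 equivalents of ds26 duplex competitor. Heated 10–95 °C; FAM emission normalized. Tm taken at 0.5 normalized emission; ΔTm is Tm with ligand minus Tm without ligand. SD of at least six independent experiments.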

[17] = system: dsDNA; assay: Binding affinity to 5'-Cy5-labelled double stranded DNA ds26 (unknown origin) by microscale thermophoresis analysis; assay type: nucleic-acid assay
Outline: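 Cy5-labelled DNA held at 25 nM, folded in 10 mM phosphate, 100 mM KCl, pH 7.4 (95 °C 5 min, cooled to room temperature). Ligand in 16 1:3 dilutions in 10 mM phosphate pH 7.4, 100 mM KCl, 0.05% Tween20. Capillary fluorescence read at 20% LED power; change in fluorescence versus ligand concentration fitted by nonlinear equation for binding constant.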

[18] = system: THP-1; assay: Cytotoxicity against human THP-1 cells assessed as reduction in cell viability at <50 uM; assay type: toxicity, cell-based; conditions: thp-1, 50 µM
[19] = system: Quadruplex DNA; assay: Stabilization of G4-quadruplex DNA in human HeLa cells assessed as increase in BG4-positive cell nuclei at 20 uM incubated for 24 hrs by immunofluorescence microscopy; assay type: functional, cell-based
Outline: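 HeLa cells (60,000 on coverslips) treated 24 h. Cells fixed in 2% paraformaldehyde, permeabilized in 0.1% Triton X-100, blocked in 2% milk. Stained with BG4–FLAG (1/3000), rabbit anti-FLAG, then Alexa594 anti-rabbit, each 1 h at 37 °C; nuclei stained with DAPI. BG4 foci per nucleus counted, 90–166 cells per condition. Welch-corrected t tests on ln-transformed data; mean ± 2SD shown.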

SMILES	Activity [2]	Activity [3]	solubility [4]	Activity [5]	Activity [6]	further results
Cc1cc(NCCCN(C)C)nc(Nc2nc(C)c3ccccc3n2)n1	inactive	Active	–	–	–	Activity [1]: Active
Cc1cc(NCCCN(C)C)nc(Nc2nc3cc(Cl)c(Cl)cc3nc2C)n1	inactive	Active	–	Active	Active	–
COc1ccc2nc(Nc3nc(C)cc(NCCCN(C)C)n3)nc(C)c2c1	inactive	Active	858 µM (≈ 327 µg/mL)	–	–	Activity [1]: Active
Cc1cc(NCCCN(C)C)nc(Nc2cnc3ccccc3n2)n1	inactive	Active	–	inactive	Active	–
Cc1cc(NCCCN(C)C)nc(Nc2nc3ccccc3nc2C)n1	inactive	Active	–	Active	Active	–

Continued, in another order:

Activity [2]	Activity [3]	solubility [4]	Activity [5]	Activity [6]	SMILES	further results
inactive	–	134 µM (≈ 37.4 µg/mL)	–	–	Cc1ccc2nc(Nc3nc(C)cc(C)n3)nc(C)c2c1	–
inactive	–	134 µM (≈ 35.6 µg/mL)	–	–	Cc1cc(C)nc(Nc2nc(C)c3ccccc3n2)n1	–
inactive	–	134 µM (≈ 39.3 µg/mL)	–	–	Cc1cc(C)c2nc(Nc3nc(C)cc(C)n3)nc(C)c2c1	-TdeltaS [7]: 3.2 kcal/mol; inhibition [8]: 50%; Activity [9]: Active; Activity [10]: Active; Activity [11]: Active; Activity [12]: Active; Activity [13]: Active; Activity [14]: Active; Activity [15]: inactive; Activity [16]: Active; Activity [17]: inactive; Activity [18]: Non-Toxic; Activity [19]: Active
